Calls of active or inactive are those of the source. No cut-off for these calls is given here.
Columns and labels:
[1] = molecular target: Ubiquitin carboxyl-terminal hydrolase isozyme L1 (Homo sapiens) (UniProt P09936); test: Inhibition of UCHL1 in HEK293T cells incubated for 24 hrs by SDS-PAGE based fluorescence scanning Western blot analysis; format: cell-based
[2] = molecular target: T1, Parkinson disease protein 7 (Homo sapiens) (UniProt Q99497); test: Binding affinity to PARK7 in HEK293T cells assessed as target engagement at 1 to 5 uM incubated for 24 hrs by SDS-PAGE based fluorescence scanning Western blot analysis; format: cell-based; details: dose 1-5 µM
T1 sequence (whole entry): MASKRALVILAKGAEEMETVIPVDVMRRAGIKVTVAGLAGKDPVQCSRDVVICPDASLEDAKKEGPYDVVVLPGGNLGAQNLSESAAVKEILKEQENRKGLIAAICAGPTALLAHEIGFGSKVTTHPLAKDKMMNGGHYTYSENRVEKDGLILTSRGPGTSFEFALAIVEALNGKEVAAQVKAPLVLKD
Summary of the method: (§1)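 Live HEK293T cells (DMEM, 7.5% FBS, 37 °C, 5% CO2) exposed to inhibitor for 24 h, then washed and lysed in Tris/NaCl/0.5% Triton X-100/2 mM TCEP pH 7.5 buffer. Lysate labelled with SulfoCy5 probe JYQ-92 (1 μM, 30 min). Residual PARK7 activity read by SDS-PAGE with Cy5-channel fluorescence scan, then immunoblot for PARK7 with β-actin as loading control.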

[3] = molecular target: T2, Protein cereblon/Parkinson disease protein 7 (Homo sapiens) (UniProt Q96SW2+Q99497); test: PROTAC activity at CRBN/PARK7 in human A549 cells assessed as induction of PARK7 degradation at 0.1 to 5 uM incubated for 8 hrs by Western blot analysis; format: cell-based; details: dose 0.1-5 µM
Summary of the method: (§2)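 A549 cells treated the day after seeding with PROTAC (0.1–5 μM) for 8 h. Lysates boiled in LDS with β-mercaptoethanol and run on 4–12% Bis-Tris/MOPS SDS-PAGE. PARK7 immunoblotted and normalized to DMSO; three independent biological replicates, mean ± SD, Student's t test.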

[4] = molecular target: T2, Protein cereblon/Parkinson disease protein 7 (Homo sapiens); test: PROTAC activity at CRBN/PARK7 in human HeLa cells assessed as induction of PARK7 degradation incubated for 8 hrs by Western blot analysis; format: cell-based; details: dose 0.1-5 µM
Summary of the method: (§3)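 HeLa, H1299 or MCF7 cells (DMEM, 7.5% FBS) treated with a PROTAC concentration series for 8 h. Lysates analysed by SDS-PAGE and anti-PARK7 immunoblot.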

[5] = molecular target: T2, Protein cereblon/Parkinson disease protein 7 (Homo sapiens); test: PROTAC activity at CRBN/PARK7 in human NCI-H1299 cells assessed as induction of PARK7 degradation incubated for 8 hrs by Western blot analysis; format: cell-based; details: dose 0.1-5 µM; summary of the method: as §3
[6] = molecular target: T2, Protein cereblon/Parkinson disease protein 7 (Homo sapiens); test: PROTAC activity at CRBN/PARK7 in human MCF7 cells assessed as induction of PARK7 degradation incubated for 8 hrs by Western blot analysis; format: cell-based; details: dose 0.1-5 µM; summary of the method: as §3
[7] = molecular target: T2, Protein cereblon/Parkinson disease protein 7 (Homo sapiens); test: PROTAC activity at CRBN/PARK7 in human A549 cells assessed as induction of PARK7 degradation at 5 uM incubated for 4 to 24 hrs by Western blot analysis; format: cell-based; details: time 4-24 hrs
Summary of the method: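 A549 cells exposed to PROTAC at 5 μM for varying times across the 4–24 h window. Lysates analysed by SDS-PAGE and anti-PARK7 immunoblot.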

[8] = molecular target: T2, Protein cereblon/Parkinson disease protein 7 (Homo sapiens); test: (§4) PROTAC activity at CRBN/PARK7 in human A549 cells assessed as induction of PARK7 degradation at 5 uM preincubated with pomalidomide for 4 hrs followed by compound addition and measured after 8 hrs by Western blot analysis; format: cell-based
Summary of the method: (§5)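 A549 cells pretreated 4 h with 5 μM pomalidomide, 5 μM PARK7 inhibitor or 10 μM MG-132, then given PROTAC (5 μM) for a further 8 h. PARK7 level assessed by lysis, SDS-PAGE and immunoblot.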

[9] = molecular target: T2, Protein cereblon/Parkinson disease protein 7 (Homo sapiens); test: as §4, with “(R)-1-cyano-N-(5-(2-fluoro-5-(1H-1,2,3-triazol-1-yl)benzoyl)-4,5,6,7-tetrahydrothiazolo[5,4-c]pyridin-2-yl)pyrrolidine-3-carboxamide” for “pomalidomide”; format: cell-based; summary of the method: as §5
[10] = molecular target: T2, Protein cereblon/Parkinson disease protein 7 (Homo sapiens); test: PROTAC activity at CRBN/PARK7 in human A549 cells assessed as induction of PARK7 degradation at 5 uM preincubated with MG-132 for 4 hrs followed by compound addition and measured after 8 hrs by Western blot analysis; format: cell-based; summary of the method: as §5
[11] = molecular target: T2, Protein cereblon/Parkinson disease protein 7 (Homo sapiens); test: PROTAC activity at CRBN/PARK7 in human A549 cells assessed as induction of PARK7 degradation at 5 uM incubated for 8 hrs by TMT-based total proteome profiling; format: cell-based
Summary of the method: (§6)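 A549 cells treated 2 days after seeding with 5 μM compound, or DMSO, for 8 h. Lysed in 5% SDS buffer; 100 μg protein reduced, alkylated and trypsin-digested. Peptides TMTpro-labelled, pooled, high-pH fractionated and analysed by nano-LC-MS/MS; fold change and p-value taken against DMSO.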

A549 [12] = test: Downregulation of TM7SF3 protein level in human A549 cells at 5 uM incubated for 8 hrs by TMT-based total proteome profiling; format: functional, cell-based; summary of the method: as §6
A549 [13] = test: Downregulation of DOP1B protein level in human A549 cells at 5 uM incubated for 8 hrs by TMT-based total proteome profiling; format: functional, cell-based; summary of the method: as §6
[14] = molecular target: T1, Parkinson disease protein 7 (Homo sapiens); test: Inhibition of PARK7 in HEK293T cells at 0.1 to 20 uM incubated for 24 hrs by SDS-PAGE based fluorescence scanning analysis; format: cell-based; details: dose 0.1-20 µM; summary of the method: as §1
A549 [15] = test: Effect on PARK7 protein level in human A549 cells at 5 uM incubated for 8 hrs by TMT-based total proteome profiling; format: functional, cell-based; summary of the method: as §6
A549 [16] = test: Cytotoxicity in human A549 cells assessed as reduction in cell viability upto 5 uM incubated for 72 hrs by CellTiter-Blue viability assay; format: toxicity, cell-based; details: a549, 72 h
Summary of the method: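 A549 cells (5×10^3/well) exposed next day to inhibitor, with DMSO as control. Compound renewed at 36 h, then 36 h more (72 h total). Viability read by CellTiter-Blue, normalized to DMSO and background-corrected.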

[17] = molecular target: T2, Protein cereblon/Parkinson disease protein 7 (Homo sapiens); test: PROTAC activity at CRBN/PARK7 in human A549 cells assessed as induction of PARK7 degradation at 2 uM incubated for 8 hrs by Western blot analysis; format: cell-based; summary of the method: as §2
[18] = molecular target: T1, Parkinson disease protein 7 (Homo sapiens); test: Binding affinity to recombinant human PARK7 incubated for 1 hrs by coomassie staining based SDS-PAGE fluorescence scanning analysis; details: dose 0.1-10 µM
[19] = molecular target: T1, Parkinson disease protein 7 (Homo sapiens); test: Binding affinity to recombinant human PARK7 at 5 uM incubated for 1 hrs by coomassie staining based SDS-PAGE fluorescence scanning analysis relative to control
[20] = molecular target: T1, Parkinson disease protein 7 (Homo sapiens); test: Binding affinity to PARK7 in HEK293T cells assessed as band shift at 5 uM incubated for 24 hrs by SDS-PAGE based fluorescence scanning immunoblotting analysis; format: cell-based; summary of the method: as §1
[21] = molecular target: T1, Parkinson disease protein 7 (Homo sapiens); test: Binding affinity to PARK7 in human A549 cells assessed as band shift at 5 uM incubated for 24 hrs by SDS-PAGE based fluorescence scanning immunoblotting analysis; format: cell-based
Summary of the method: (§7)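 Probes applied to intact HEK293T or A549 cells at 5 μM final for 24 h, then lysed. Read-out by SDS-PAGE fluorescence scan and immunoblot against PARK7, looking at the ~25 kDa labelled band, PARK7 band shift and extra bands.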

[22] = molecular target: T1, Parkinson disease protein 7 (Homo sapiens); test: Binding affinity to recombinant human PARK7 at 1 uM incubated for 1 hrs by coomassie staining based SDS-PAGE fluorescence scanning analysis relative to control
[23] = Drug penetration in human A549 cells at 5 uM incubated for 1 hrs by DAPI staining based confocal microscopic analysis; format: ADME, cell-based; details: a549, 1 h
Summary of the method: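 A549 cells incubated with probes at 5 μM final over a time course (1–24 h). For microscopy, cells on coverslips were fixed in 3.7% formaldehyde/PBS for 20 min, mounted with DAPI and imaged by confocal (63× oil). In parallel, cells were lysed for SDS-PAGE fluorescence scan and PARK7 immunoblot.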

A549 [24] = test: Cellular protein labelling in human A549 cells assessed as unspecific 55-75 kDa band formation at 5 uM by SDS-PAGE based fluorescence scanning immunoblotting analysis; format: functional, cell-based; summary of the method: as §7
[25] = molecular target: T1, Parkinson disease protein 7 (Homo sapiens); test: Binding affinity to PARK7 in A549 cells assessed as band shift at 5 uM incubated for 24 hrs by SDS-PAGE based fluorescence scanning immunoblotting analysis
A549 (Homo sapiens) = test: Cellular protein labelling in A549 cells assessed as unspecific 55-75 kDa band formation at 5 uM by SDS-PAGE based fluorescence scanning immunoblotting analysis
[26] = molecular target: T1, Parkinson disease protein 7 (Homo sapiens); test: Binding affinity to recombinant human PARK7 at 2 uM incubated for 1 hrs by coomassie staining based SDS-PAGE fluorescence scanning analysis relative to control

Chain of Ubiquitin carboxyl-terminal hydrolase isozyme L1 (Homo sapiens) (P09936 whole entry, looked up): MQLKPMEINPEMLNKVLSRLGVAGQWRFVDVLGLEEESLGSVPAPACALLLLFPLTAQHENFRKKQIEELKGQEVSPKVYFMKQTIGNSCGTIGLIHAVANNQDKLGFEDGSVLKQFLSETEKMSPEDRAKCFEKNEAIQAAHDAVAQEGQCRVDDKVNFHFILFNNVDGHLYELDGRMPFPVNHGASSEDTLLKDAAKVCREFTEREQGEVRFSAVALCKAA
T2 sequence (Q96SW2 whole entry, looked up, one chain of several): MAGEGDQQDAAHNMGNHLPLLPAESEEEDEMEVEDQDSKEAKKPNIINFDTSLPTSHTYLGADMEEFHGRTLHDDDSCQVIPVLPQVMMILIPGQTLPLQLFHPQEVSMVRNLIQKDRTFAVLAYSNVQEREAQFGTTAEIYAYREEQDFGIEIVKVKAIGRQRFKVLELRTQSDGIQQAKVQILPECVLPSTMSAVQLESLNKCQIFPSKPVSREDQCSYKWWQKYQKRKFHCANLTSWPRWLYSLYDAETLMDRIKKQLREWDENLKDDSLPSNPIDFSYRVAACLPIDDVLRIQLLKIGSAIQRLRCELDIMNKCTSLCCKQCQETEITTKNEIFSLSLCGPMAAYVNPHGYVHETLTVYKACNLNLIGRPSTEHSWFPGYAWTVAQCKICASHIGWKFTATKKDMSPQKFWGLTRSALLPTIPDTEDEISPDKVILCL

## CC(=O)N1CCN(S(=O)(=O)c2cccc(C(=O)N3CCc4nc(NC(=O)[C@@H]5CCN(C#N)C5)sc4C3)c2)CC1
[1]
  inhibition: inactive
[2]
  Activity: Active

## N#CN1CC[C@@H](C(=O)Nc2nc3c(s2)CN(C(=O)c2cc(-n4cc(COCCOCCNc5cccc6c5C(=O)N(C5CCC(=O)NC5=O)C6=O)nn4)ccc2F)CC3)C1 (stereo partly specified)
[3]
  Activity: Active
[4]
  Activity: Dose-Dependent Effect
[5]
  Activity: Dose-Dependent Effect
[6]
  Activity: Dose-Dependent Effect
[7]
  Activity: Active
[8]
  Activity: inactive
[9]
  Activity: inactive
[10]
  Activity: inactive
[11]
  Activity: Active
A549 [12]
  Activity: Active
A549 [13]
  Activity: Active

## N#CN1CC[C@@H](C(=O)Nc2nc3c(s2)CN(C(=O)c2cccc(S(=O)(=O)N4CCN(C(=O)Cn5cc(COCCOCCNc6cccc7c6C(=O)N(C6CCC(=O)NC6=O)C7=O)nn5)CC4)c2)CC3)C1 (stereo partly specified)
[3]
  Activity: inactive

## N#CN1CC[C@@H](C(=O)Nc2nc3c(s2)CN(C(=O)c2cccc(S(=O)(=O)N4CCN(C(=O)Cn5cc(COCCOCCOCCNc6cccc7c6C(=O)N(C6CCC(=O)NC6=O)C7=O)nn5)CC4)c2)CC3)C1 (stereo partly specified)
[3]
  Activity: inactive

## N#CN1CC[C@@H](C(=O)Nc2nc3c(s2)CN(C(=O)c2cnc(-c4cccs4)s2)CC3)C1
[1]
  inhibition: Active

## N#CN1CC[C@@H](C(=O)Nc2nc3c(s2)CN(C(=O)CN=[N+]=[N-])CC3)C1
[14]
  inhibition: inactive

## N#CN1CC[C@@H](C(=O)Nc2nc3c(s2)CN(C(=O)c2cc(-n4ccnn4)ccc2F)CC3)C1
A549 [15]
  Activity: inactive
A549 [12]
  Activity: Active
A549 [13]
  Activity: Active
[1]
  inhibition: inactive
A549 [16]
  Activity: Non-Toxic

## N#CN1CC[C@@H](C(=O)Nc2nc3c(s2)CN(C(=O)c2cc(-n4cc(COCCOCCOCCNc5cccc6c5C(=O)N(C5CCC(=O)NC5=O)C6=O)nn4)ccc2F)CC3)C1 (stereo partly specified)
[17]
  Activity: Active

## N#CN1CC[C@@H](C(=O)Nc2nc3c(s2)CN(C(=O)c2cccc(S(=O)(=O)N4CCOCC4)c2)CC3)C1
[1]
  inhibition: inactive
A549 [16]
  Activity: Non-Toxic

## CC1=CC(C)=[N+]2C1=C(CCCCc1cn(CC(=O)N3CCN(S(=O)(=O)c4cccc(C(=O)N5CCc6nc(NC(=O)[C@@H]7CCN(C#N)C7)sc6C5)c4)CC3)nn1)c1c(C)cc(C)n1[B-]2(F)F
[18]
  Activity: Dose-Dependent Effect
[19]
  Activity: 100%
[20]
  Activity: inactive
[21]
  Activity: inactive

## CC[N+]1=C(/C=C/C=C/C=C2/N(CCCCCC(=O)NCCCc3cn(-c4ccc(F)c(C(=O)N5CCc6nc(NC(=O)[C@@H]7CCN(C#N)C7)sc6C5)c4)nn3)c3ccc(S(=O)(=O)O)cc3C2(C)C)C(C)(C)c2cc(S(=O)(=O)[O-])ccc21
[18]
  Activity: Dose-Dependent Effect
[22]
  Activity: 100%
[21]
  Activity: Active
[23]
  Drug uptake: Active
A549 [24]
  Activity: Active
[25]
  Activity: Active
A549 (Homo sapiens)
  Activity: Active

## Cc1csc(-c2cccc(C(=O)N3CCc4nc(NC(=O)[C@@H]5CCN(C#N)C5)sc4C3)c2)n1
[1]
  inhibition: Active

## CC[N+]1=C(/C=C/C=C/C=C2/N(CCCCCC(=O)NCCCc3cn(CC(=O)N4CCN(S(=O)(=O)c5cccc(C(=O)N6CCc7nc(NC(=O)[C@@H]8CCN(C#N)C8)sc7C6)c5)CC4)nn3)c3ccc(S(=O)(=O)[O-])cc3C2(C)C)C(C)(C)c2cc(S(=O)(=O)O)ccc21
[18]
  Activity: Dose-Dependent Effect
[26]
  Activity: 100%
[21]
  Activity: Active
[23]
  Drug uptake: Active
A549 [24]
  Activity: Active
[25]
  Activity: Active
A549 (Homo sapiens)
  Activity: Active

## Cc1cc(C(=O)N2CCc3nc(NC(=O)[C@@H]4CCN(C#N)C4)sc3C2)ccc1Br
[1]
  inhibition: Active

## N#CN1CC[C@@H](C(=O)Nc2nc3c(s2)CN(C(=O)c2cccc(-c4ncon4)c2)CC3)C1
[1]
  inhibition: Active

— ChEMBL document CHEMBL5506034, “Development of Inhibitors, Probes, and PROTAC Provides a Complete Toolbox to Study PARK7 in the Living Cell” (J Med Chem, 2024)
